From ChEMBL document CHEMBL4513216, “Probing the Open Global Health Chemical Diversity Library for Multistage-Active Starting Points for Next-Generation Antimalarials” (ACS Infect Dis, 2020) come the findings set out here.

The nature of this data set: Toxicity liver stage against HepG2, at 10uM. The class given is cell-based. Also on record: test concentration 10 uM, cell line HepG2-A16-CD81EGFP. Particulars: human, HepG2-A16-CD81EGFP cells; read-out: INHIBITION
In short, it runs like this:
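Uninfected HepG2-A16-CD81EGFP cells, 3 × 10^3 per well, 1536-well, plated on prespotted compound at 10 μM final, parasite-free screening media added to match infected plates; puromycin 10 μM positive, DMSO 0.5% negative; run in parallel with 48 h PbLuc assay at 37 °C, 5% CO2; viability by CellTiter-Glo luminescence, normalized to controls.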

For `OCC1CCCN1c1cc(NCCNc2cccnn2)ncn1` (stereo not drawn), the cytotoxicity at 10 µM was 18.5%. In the case of `Cc1ccc(CNC(=O)Nc2nncs2)n1C`, the cytotoxicity at 10 µM is -0.545%. The value for `O=C(Nc1cccc(F)c1)N1CCC(CO)(Nc2ccccc2)CC1` was -5.04%; that for `Cn1ccc(CN2CCCN(c3nccs3)CC2)cc1=O` was 0.0833%. Under `Cc1ccc(C)c(OC2CCN(C(=O)NCC(=O)N3CCCC3)CC2)c1` stands -5.75%; under `CCCN1CCN(C(=O)CCn2nc(C(F)(F)F)c(Br)c2C)CC1`, -8.71%.

As for `CN(C)CC(=O)N1CC[C@H]2OCC[C@@]2(COCC2CC2)C1`, the cytotoxicity at 10 µM was 0.165%. Under `CNc1cc(C)nc(-c2cc(NC)nc3[nH]ccc23)n1` stands -3.92%; under `NC(=O)COc1ccc(CNC(=O)CN2CCc3ccccc32)cc1`, -4.07%. The value for `CCC(C)(CC)NC(=O)COc1nn(C)c2nc(C)cc(C)c12` was -6.17%.

Take `CSc1ccc(NCC(=O)NCC(=O)N2CCCC2)cc1F`: the cytotoxicity at 10 µM was 2.63%. Under `CCc1nccn1CCC(=O)N1CCN(c2ccccc2C)CC1C` (stereo not drawn) stands 11%; under `Cc1cnn(C2CN(Cc3noc(-c4ccccc4)n3)C2)c1`, -1.52%; under `CCCc1nc(CN2CCOC(Cn3cccn3)C2)no1` (stereo not drawn), -27.1%. Take `NC(=O)C1CCN(C(=O)NC2CCc3cc(F)ccc32)CC1` (stereo not drawn): the cytotoxicity at 10 µM was determined as 2.52%. The value for `N#Cc1c(N2CCN(CC3CCOC3)CC2)nc2ccccn12` (stereo not drawn) was 1.37%. Under `CN(C)S(=O)(=O)N1CCN(CC2CCOc3ccccc3C2)CC1` (stereo not drawn) stands -0.529%; under `CS(=O)(=O)NC1CCN(Cc2coc(-c3ccc(Cl)cc3)n2)CC1`, -41.9%; under `Cc1ncc2c(n1)CN(CCCc1ccccc1)CC2`, -34.7%. For `c1coc(CN2CCC3(CC2)COC(COCC2CCOCC2)C3)c1` (stereo not drawn), the cytotoxicity at 10 µM came out at 4.67%. Under `c1ccc(Cn2cc3c(n2)C(COCC2CC2)OCC3)nc1` (stereo not drawn) stands -6.63%.

For `O=C1NCC2(CCCN(C(=O)Nc3cccc(-c4cscn4)c3)CC2)O1` (stereo not drawn), the cytotoxicity at 10 µM was -4.54%. The value for `CC(C)c1cc(NC(=O)CN2CCCC2Cn2cccn2)on1` (stereo not drawn) was -8.35%; that for `CCn1cc(C(=O)NCCN2CCCc3ccccc32)c(C)n1` was 4.23%. Under `CCc1nc(CN2CCN(C(=O)C3CCCCC3)CC2)cs1` stands 3.64%; under `CC(C)N(Cc1cccc(Cl)c1)Cc1nnsc1Cl`, 2.56%. Under `CCOC(=O)C1CCCCN1Cc1c[nH]nc1-c1cc2ccccc2o1` (stereo not drawn) stands 4.8%.

`O=C(CCc1cccnc1)N(Cc1ccsc1)CC1CCCO1` (stereo not drawn): the cytotoxicity at 10 µM was -11.5%.

For the compound `CC1(C)CC(NC(=O)c2cnn(-c3ccccc3F)c2N)CC(C)(C)N1`, the cytotoxicity at 10 µM is -4.14%. Turning to `CCN(C(=O)c1cccc2c1OCO2)c1ccc(Br)cn1`, the cytotoxicity at 10 µM was found to be 3.44%. The value for `Cc1cccc(N2CC[C@H]3[C@H]2CCN3C(=O)c2cnn(C)c2)n1` was 1.24%; that for `Cn1nc2c(c1NC(=O)c1ccc(Cl)s1)CCC2` was -1.51%; that for `CCN1C[C@H]2[C@@H](C1)N(c1ncc(F)cn1)CC[C@H]2OC` was 3.5%. Under `c1cncc(CN2CCCC3(COCCN(c4nccs4)C3)C2)c1` (stereo not drawn) stands -80.4%; under `CCc1nc(-c2ccc(NC(=O)N3CCC4(CC3)OCCO4)cc2)no1`, 7.27%; under `CCNc1ncc(C(=O)N[C@H](C(N)=O)c2ccccc2)cn1`, 10.6%. For `CCS(=O)(=O)N1Cc2ncn(C)c2C(COCC2CCOCC2)C1` (stereo not drawn), the cytotoxicity at 10 µM is -72.6%.

On to `Cc1cnn(CCNCc2nc(Cc3ccccc3)no2)c1`, for which the cytotoxicity at 10 µM is -7.7%. The value for `N#Cc1c[nH]c(C(=O)N(Cc2ccc(O)cc2)CC2CC2)c1` was 11.5%. The value for `N#Cc1cnc(N2CCC3(CC2)OCCO3)nc1N` was 3.51%. Under `CN(C(=O)CN1CCCC1=O)C1CCCN(C2Cc3ccccc3C2)C1` (stereo not drawn) stands 0.024%. As for `CC(=O)NCC(=O)N1CCN(C)c2ncccc2C1`, the cytotoxicity at 10 µM was -113%. The value for `CCn1cc(CNC(=O)C2CCCC2)cn1` was 9.18%; that for `c1ccn2cc(CN3CCCC(c4ccn[nH]4)C3)nc2c1` (stereo not drawn) was 6.76%; that for `O=S(=O)(c1cccnc1)N1CCN(Cc2nc(-c3cccs3)cs2)CC1` was 27.8%. `CC(Cn1cccn1)NCC(=O)NC1CCOCC1` (stereo not drawn): the cytotoxicity at 10 µM came to 2.51%. The value for `OC[C@H]1CCCN1c1nccc(-c2c[nH]nc2C2CCCCC2)n1` was -2.5%; that for `Cc1cccnc1NC(=O)C1CCCN(c2cccc(C(F)(F)F)n2)C1` (stereo not drawn) was 4.95%; that for `CCC(NC(=O)C1CCN(S(=O)(=O)N(C)C)CC1)c1ccc(C)c(C)c1` (stereo not drawn) was -1.02%. The value for `CCC(C)(CC(=O)O)NC(=O)Cc1ccccc1Br` (stereo not drawn) was 1.29%; that for `Cc1ccc(Cl)cc1NCc1nc2n(n1)CCCCC2` was 5.89%; that for `CC(C)CC(=O)Nc1cccc(CNCc2cccs2)c1` was 0.25%.

Turning to `CC1CN(C(=O)NCCCn2cncn2)CCO1` (stereo not drawn), the cytotoxicity at 10 µM is -6.82%. Under `CCN(CC)S(=O)(=O)CC(=O)N1CCc2ccc(F)cc21` stands -4.73%; under `Cc1nc(C)n(C2CCCN(C(=O)c3cccnc3NC(C)C)C2)n1` (stereo not drawn), -2.28%. The value for `O=C(NCCc1cccc(Cl)c1)C1CCOCC1` was -8.47%. Under `Cc1noc(C)c1CN(C)Cn1c(=O)oc2ccccc21` stands -5.07%. Turning to `NC(=O)CCN(CC(=O)NCc1cccs1)c1ccc(F)cc1`, the cytotoxicity at 10 µM was found to be 8.75%. Under `COc1cc(CNc2cnn(C)c2)cc2c1OCCO2` stands -10.8%; under `CC(c1nccs1)N(C)S(=O)(=O)NCc1ccccc1` (stereo not drawn), -2.34%; under `Cc1noc2nc(C3CCN(CC4CCCCC4)CC3)cc(C(F)F)c12`, -0.335%. The value for `O=C(O)C(c1ccc2c(c1)OCO2)N1CCC(C(=O)N2CCCC2)CC1` (stereo not drawn) was 4.22%; that for `CC1NC(=O)COC12CCN(C(=O)Cc1ccsc1)CC2` (stereo not drawn) was -5.73%; that for `CN(C)[C@@H]1CN(C(=O)Cc2ccsc2)[C@@H]2CCCO[C@H]12` was 3.08%. The value for `O=C(NCC1CC1)[C@@H]1C[C@@H]2OCCN[C@@H]2C1` was -131%; that for `O=C(CO[C@@H]1CC[C@H]2[C@H]1OCCN2c1ncccn1)N1CCCC1` was -7.58%; that for `CC1CCN(C(=O)C(C)Oc2ccc3c(c2)OCO3)CC1` (stereo not drawn) was -1.9%.

Turning to `Fc1ccc(OCCNC2CCN(Cc3ccccn3)CC2)c(F)c1`, the cytotoxicity at 10 µM is -3.26%. Under `N#Cc1ccccc1N1CCN(CCC(=O)N2CCOCC2)CC1` stands 10%; under `Cc1noc(CCCNC(=O)N2CCc3ccccc3C2CO)n1` (stereo not drawn), 8.69%; under `CNC(=O)[C@H]1C[C@H]2CN(Cc3cccc(C)c3)C[C@@H]1O2`, 8.97%. Under `Cc1cnn(CC2CCCN2C(=O)c2ccc3nnc(C)n3c2)c1` (stereo not drawn) stands -8.11%; under `CNc1ncc(CN(C)c2ncnc3onc(C)c23)cn1`, -16.8%; under `COc1ccc(C2CC(=O)c3c(O)cc(O)cc3O2)cc1O` (stereo not drawn), -2.66%.

As for `O=C(NCc1ccco1)N1CCC(n2cc(-c3ccccn3)nn2)CC1`, the cytotoxicity at 10 µM amounted to 16.9%. With `Cc1nc(C2CCCN(C(=O)c3scnc3C)C2)no1` (stereo not drawn), the cytotoxicity at 10 µM was -3.18%. The value for `COCCNc1nc(N2CCOCC2)nc2nccnc12` was 4.09%. Under `Cn1ccnc1CN1CCCN(C(=O)c2ccc3c(c2)OCO3)CC1` stands -6.61%; under `CCN(C)CC(=O)N1CCc2nc(NC)nc(C(=O)N3CCCC3)c2C1`, -120%.

For `O=C(NCc1ccccc1Cn1ccnc1)N1CCOCC1`, the cytotoxicity at 10 µM came to 0.84%. Under `O=C(c1ccc(-c2cccc3c2CCNC3)o1)N1CCOCC1` stands 3.34%; under `Cc1ccc(-c2nnc([C@H]3CCN(C4CCC4)C3)o2)cc1`, 8.81%. Under `CCNc1ncc(CN(CCN(C)C)Cc2ccc(C)s2)cn1` stands -46.1%.

Take `c1ncn(Cc2cn3c(n2)CN(CC2CCCC2)CC3)n1`: the cytotoxicity at 10 µM was -127%. Take `O=C(N1CCCC1)N1CCN(Cc2cccnc2)c2ncccc2C1`: the cytotoxicity at 10 µM turned out to be 3.33%.

As for `COCCCN1Cc2cccc(NC(=O)c3cc(F)ccc3F)c2C1`, the cytotoxicity at 10 µM was -1.74%.

For `Cn1ccnc1CN1CCN2C[C@H](OCc3ccccc3)C[C@H]2C1`, the cytotoxicity at 10 µM is 9.37%. The value for `CCN1CCN(C(C)CNC(=O)Nc2nnc(C(C)C)s2)CC1` (stereo not drawn) was 1.06%; that for `CN(Cc1cnccn1)c1cncc(Br)c1` was -8.46%; that for `CC(C)OCCN(Cc1cccc(O)c1)C1CCC(O)CC1` (stereo not drawn) was 5.81%. The value for `CN(C)C(=O)c1nnn(-c2ccc(Br)cc2)n1` was 7.5%. The value for `Cc1c(C(=O)N2CCC2(C)C)nnn1-c1cccc2cccnc12` was 4.13%; that for `Cc1n[nH]c(C)c1-c1cnc(CC2CCCN(S(C)(=O)=O)C2)cn1` (stereo not drawn) was -7.3%. Turning to `CC(C)(C)OC(=O)NC1(c2noc(-c3ccoc3)n2)CCC1`, the cytotoxicity at 10 µM was determined as 3.12%. On to `O=C(c1ccccc1)N1CCC[C@]2(C[C@@H](Oc3ncccc3F)CO2)C1`, for which the cytotoxicity at 10 µM is -1.78%. As for `Cc1ccccc1CNC(=O)N1CCC(n2cncn2)CC1`, the cytotoxicity at 10 µM came to 2.54%.

Regarding `COc1c(C)cnc(CN2CCn3c(C)nnc3C2)c1C`, the cytotoxicity at 10 µM was -4.97%. Under `COc1c(C)cnc(CN2CCOC(Cn3nc(C)nc3C)C2)c1C` (stereo not drawn) stands -13.1%.
